Laboratory results published in ChEMBL document CHEMBL3580560, “Isolation, Structural Modification, and HIV Inhibition of Pentacyclic Lupane-Type Triterpenoids from Cassine xylocarpa and Maytenus cuzcoina” (J Nat Prod, 2015).

What was measured:
[1] = tested on: Human immunodeficiency virus 1; experiment: Antiviral activity against HIV1 NL4.3-Ren infected in human MT2 cells assessed as inhibition of viral growth at 10 uM measured 48 hrs post infection by luminometry; format: functional; conditions: Human immunodeficiency virus 1, NL4.3-Ren, MT2, 48 h
[2] = Selectivity index, ratio of CC50 for mock-infected human MT2 cells to IC50 for HIV1 NL4.3-Ren infected in human MT2 cells; format: functional
[3] = Cytotoxicity against mock-infected human MT2 cells assessed as reduction in cell viability incubated for 48 hrs by cell-titer Glo assay; format: cell-based
Summary of the method: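 Uninfected MT-2 cells received RPMI medium instead of viral supernatant and were treated in parallel with the same fivefold dilutions (100–0.032 μM). […] Values are the mean of at least three independent experiments.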

[4] = tested on: Human immunodeficiency virus 1; experiment: Antiviral activity against HIV1 NL4.3-Ren infected in human MT2 cells assessed as inhibition of viral growth measured 48 hrs post infection by luminometry; format: functional, organism-based; conditions: Human immunodeficiency virus 1, NL4.3-Ren, MT2, 48 h
Summary of the method: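 MT-2 cells infected with X4-tropic HIV-1 NL4.3-Ren supernatant produced in 293T cells. Fivefold serial dilutions from 100 to 0.032 μM were tested. At 48 h postinfection, cells were lysed and Renilla luciferase RLU were measured. IC50 was fitted from the dose–response curve; values are the mean of at least three independent experiments.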

[5] = tested on: Human immunodeficiency virus 1; experiment: Antiviral activity against HIV1 NL4.3-Ren infected in human MT2 cells assessed as inhibition of viral growth by measuring relative luminescence units at 10 uM measured 48 hrs post infection by luminometry relative to untreated control; format: functional; parameters: scale not given: the % may be the effect or the level left

Row | SMILES | inhibition at 10 µM [1] [%] | Ratio CC50/IC50 [2] | CC50 at 48 h [3] [µM] | IC50 [4] [µM] | Activity [5] [%]
1 | C=C(C)[C@@H]1CC[C@]2(COC(C)=O)CC[C@]3(C)[C@H](CC[C@@H]4[C@@]5(C)CCC(=O)C(C)(C)[C@@H]5CC[C@]43C)[C@@H]12 | > 50 | 1.5 | 20 | 13.4 | –
2 | C=C(CO)[C@@H]1CC[C@]2(C)CC[C@]3(C)[C@H](CC[C@@H]4[C@@]5(C)CCC(=O)C(C)(C)[C@@H]5[C@H](O)C[C@]43C)[C@@H]12 | > 50 | 2.1 | 20 | 9.5 | –
3 | C=C(C=O)[C@@H]1CC[C@]2(C)CC[C@]3(C)[C@H](CC[C@@H]4[C@@]5(C)CCC(=O)C(C)(C)[C@@H]5[C@H](O)C[C@]43C)[C@@H]12 | > 50 | 1.3 | 10.4 | 7.9 | 5
4 | C=C(C(=O)O)[C@@H]1CC[C@]2(C)CC[C@]3(C)[C@H](CC[C@@H]4[C@@]5(C)CCC(=O)C(C)(C)[C@@H]5CC[C@]43C)[C@@H]12 | > 50 | – | > 100 | 100 | –
5 | C=C(C=O)[C@@H]1CC[C@]2(C)CC[C@]3(C)[C@H](CC[C@@H]4[C@@]5(C)CCC(=O)C(C)(C)[C@@H]5CC[C@]43C)[C@@H]12 | > 50 | 4.2 | 5.7 | 1.4 | 0
6 | CC(C)(O)[C@@H]1CC[C@]2(C)CC[C@]3(C)[C@H](CC[C@@H]4[C@@]5(C)CCC(=O)C(C)(C)[C@@H]5[C@H](O)C[C@]43C)[C@@H]12 | > 50 | >14.3 | > 100 | 7 | –
7 | C=C(C)[C@@H]1CC[C@]2(C)CC[C@]3(C)[C@H](C[C@@H](O)[C@@H]4[C@@]5(C)C=CC(=O)C(C)(C)[C@@H]5CC[C@]43C)[C@@H]12 | > 50 | 6.9 | 60.4 | 8.7 | –
8 | C=C(C)[C@@H]1CC[C@]2(C)CC[C@]3(C)[C@H](CC[C@@H]4[C@@]5(CO)CC[C@H](O)C(C)(C)[C@@H]5CC[C@]43C)[C@@H]12 | > 50 | 2.9 | 20 | 6.9 | –
9 | C=C(C=O)[C@@H]1CC[C@]2(COC(C)=O)CC[C@]3(C)[C@H](CC[C@@H]4[C@@]5(C)CC[C@H](O)C(C)(C)[C@@H]5CC[C@]43C)[C@@H]12 | > 50 | 8.2 | 14.2 | 1.7 | 0
10 | C=C(COC(C)=O)[C@@H]1CC[C@]2(C)CC[C@]3(C)[C@H](CC[C@@H]4[C@@]5(C)CCC(=O)C(C)(C)[C@@H]5CC[C@]43C)[C@@H]12 | > 50 | 2.8 | 36.2 | 13.1 | –
11 | CC(C)(O)[C@@H]1CC[C@]2(C)CC[C@]3(C)[C@H](CC[C@@H]4[C@@]5(C)CC[C@H](O)C(C)(C)[C@@H]5[C@H](O)C[C@]43C)[C@@H]12 | < 50 | – | – | – | –
12 | C=C(C)[C@@H]1CC[C@]2(CO)CC[C@]3(C)[C@H](CC[C@@H]4[C@@]5(C)[C@H](O)C[C@@H](O)C(C)(C)[C@@H]5CC[C@]43C)[C@@H]12 | < 50 | – | – | – | –
13 | C=C(C)[C@@H]1CC[C@]2(CO)CC[C@]3(C)[C@H](C[C@@H](O)[C@@H]4[C@@]5(C)CCC(=O)C(C)(C)[C@@H]5CC[C@]43C)[C@@H]12 | < 50 | – | – | – | –
14 | C=C(COC(C)=O)[C@@H]1CC[C@]2(C)CC[C@]3(C)[C@H](CC[C@@H]4[C@@]5(C)CC[C@H](OC(C)=O)C(C)(C)[C@@H]5CC[C@]43C)[C@@H]12 | < 50 | – | – | – | –
15 | C=C(C)[C@@H]1CC[C@]2(C)CC[C@]3(C)[C@H](CC[C@@H]4[C@@]5(C)CC(Br)C(=O)C(C)(C)[C@@H]5CC[C@]43C)[C@@H]12 (stereo not given in full) | < 50 | – | – | – | –
16 | C=C(C)[C@@H]1CC[C@]2(C)CC[C@]3(C)[C@H](C[C@@H](OC(C)=O)[C@@H]4[C@@]5(C)CCC(=O)C(C)(C)[C@@H]5CC[C@]43C)[C@@H]12 | < 50 | – | – | – | –
17 | C=C(CCl)[C@@H]1CC[C@]2(C)CC[C@]3(C)[C@H](C[C@@H](OC(C)=O)[C@@H]4[C@@]5(C)CCC(=O)C(C)(C)[C@@H]5CC[C@]43C)[C@@H]12 | < 50 | – | – | – | –
18 | C=C(CCl)[C@@H]1CC[C@]2(C)CC[C@]3(C)[C@H](C[C@@H](OC(C)=O)[C@@H]4[C@@]5(C)C=CC(=O)C(C)(C)[C@@H]5CC[C@]43C)[C@@H]12 | < 50 | – | – | – | –
19 | C=C(C)[C@@H]1CC[C@]2(CO)CC[C@]3(C)[C@H](CC[C@@H]4[C@@]5(C)CC[C@@H](O)C(C)(C)[C@@H]5CC[C@]43C)[C@@H]12 [3-EPI-BETULIN] | > 50 | 2.3 | 20 | 8.8 | –
20 | C=C(C)[C@@H]1CC[C@]2(COC(C)=O)CC[C@]3(C)[C@H](CC[C@@H]4[C@@]5(C)CC[C@H](OC(C)=O)C(C)(C)[C@@H]5CC[C@]43C)[C@@H]12 [BETULIN DIACETATE] | < 50 | – | – | – | –
21 | C=C(C)[C@@H]1CC[C@]2(CO)CC[C@]3(C)[C@H](CC[C@@H]4[C@@]5(C)CC[C@H](O)C(C)(C)[C@@H]5CC[C@]43C)[C@@H]12 [BETULIN] | < 50 | – | – | – | –
22 | C=C(C)[C@@H]1CC[C@]2(C=O)CC[C@]3(C)[C@H](CC[C@@H]4[C@@]5(C)CCC(=O)C(C)(C)[C@@H]5CC[C@]43C)[C@@H]12 [BETULONAL] | > 50 | 4.8 | 20 | 4.2 | –
23 | C=C(C)[C@@H]1CC[C@]2(CO)CC[C@]3(C)[C@H](CC[C@@H]4[C@@]5(C)CCC(=O)C(C)(C)[C@@H]5CC[C@]43C)[C@@H]12 [BETULONE] | > 50 | >24.5 | > 100 | 4.1 | –
24 | C=C(C)[C@@H]1CC[C@]2(C(=O)O)CC[C@]3(C)[C@H](CC[C@@H]4[C@@]5(C)CC[C@H](OC(=O)CC(C)(C)C(=O)O)C(C)(C)[C@@H]5CC[C@]43C)[C@@H]12 [BEVIRIMAT] | > 50 | >1000 | > 10 | 0.01 | –
25 | C=C(C)[C@@H]1CC[C@]2(C)CC[C@]3(C)[C@@H](CC[C@@H]4[C@@]5(C)[C@@H](O)C[C@H](O)C(C)(C)[C@@H]5CC[C@]43C)[C@@H]12 [GLOCHIDIOL] | > 50 | 1.4 | 20 | 13.9 | –
26 | C=C(C)[C@@H]1CC[C@]2(C)CC[C@]3(C)[C@@H](CC[C@@H]4[C@@]5(C)C=CC(=O)C(C)(C)[C@@H]5CC[C@]43C)[C@@H]12 [GLOCHIDONE] | < 50 | – | – | – | –
27 | C=C(C)[C@@H]1CC[C@]2(C)CC[C@]3(C)[C@H](CC[C@@H]4[C@@]5(C)CCC(=O)C(C)(C)[C@@H]5CC[C@]43C)[C@@H]12 [LUPENONE] | < 50 | – | – | – | –
28 | C=C(C)[C@@H]1CC[C@]2(C)CC[C@]3(C)[C@H](CC[C@@H]4[C@@]5(C)CC[C@H](O)C(C)(C)[C@@H]5CC[C@]43C)[C@@H]12 [LUPEOL] | < 50 | – | – | – | –
29 | C=C1C(=O)O[C@@H]2C[C@]3(C)CC[C@]4(C)[C@H](CC[C@@H]5[C@@]6(C)CCC(=O)C(C)(C)[C@@H]6CC[C@]54C)[C@H]3[C@H]12 [OCHRACEOLIDE A] | > 50 | >2.6 | > 100 | 39 | –
30 | C=C(C)[C@@H]1CC[C@]2(C)CC[C@]3(C)[C@@H](C[C@@H](O)[C@@H]4[C@@]5(C)CCC(=O)C(C)(C)[C@@H]5CC[C@]43C)[C@@H]12 [RIGIDENOL] | < 50 | – | – | – | –
